Data on four compounds can be found in ChEMBL document CHEMBL1148454, “[1-(3,5-difluoro-4-hydroxyphenyl)-1H-pyrrol-3-yl]phenylmethanone as a bioisostere of a carboxylic acid aldose reductase inhibitor” (J Med Chem, 2004).

As usually defined, the inhibition is the change of the read-out against control, counted positive when it falls. Lower therefore signals a response near the control. One may read the IC50 as the midpoint of a concentration-inhibition curve. Low readings indicate greater potency in that assay, high ones weaker potency in that assay.

The nature of experiment [1]: In vitro percentage inhibition of formation of DNPH-reactive carbonyl groups in BSA exposed to fructose at 1 mM concentration. The format is functional. The procedure, abridged:
(§1)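 Bovine serum albumin (fraction V, essentially fatty acid free) incubated with fructose for 28 days. Compounds given as potassium salts in water; trolox as reference.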

Experiment [2] is described as follows: In vitro percentage inhibition of glycation-induced fluorescence changes of BSA at 1 mM concentration. Type of experiment: functional. The method in brief:
as §1

Experiment [3] can be described thus: In vitro percentage inhibition of formation of DNPH-reactive carbonyl groups in BSA exposed to fructose at 5 mM concentration. The format is functional. The method in brief: as §1
Experiment [4] can be described thus: In vitro percentage inhibition of glycation-induced fluorescence changes of BSA at 5 mM concentration. The format is functional. The method in brief:
as §1

Experiment [5] is described as follows: In vitro percentage inhibition of formation of DNPH-reactive carbonyl groups in BSA exposed to fructose at […] concentration. The format is functional.
Experiment [6] is described as follows: In vitro percentage inhibition of glycation-induced fluorescence changes of BSA at […] concentration. The format is functional.
Experiment [7] addresses Aldo-keto reductase family 1 member B1 (Rattus norvegicus) (UniProt P07943). The experiment in a line: In vitro percentage inhibition of rat lens aldose reductase at 10E-6 M concentration. The method in brief:
(§2)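 Rat lens (Fischer-344, both sexes) aldose reductase, assayed by spectrophotometric monitoring of NADPH oxidation. Compounds dissolved in 0.2 M NaHCO3. Inhibition at a single concentration, triplicate determinations.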

Experiment [8] has the same target. Kind of experiment: In vitro percentage inhibition of rat lens aldose reductase at 10E-5 M concentration. The procedure, abridged: as §2
The target is the same in experiment [9]. Kind of experiment: In vitro percentage inhibition of rat lens aldose reductase at 10E-7 M concentration. The method in brief:
as §2

In experiment [10] the target is Aldo-keto reductase family 1 member B1 (Rattus norvegicus, UniProt P07943). Kind of experiment: In vitro inhibitory activity of compound against rat lens aldose reductase.

Molecules are shown by their SMILES.

Regarding `Cc1c(C)c2c(c(C)c1O)CCC(C)(C(=O)O)O2` (centres undefined), the inhibition in [1] came to 36%; in experiment [2] it was 59%.

On to `O=C(c1ccccc1)c1ccn(-c2cc(F)c(O)c(F)c2)c1`, for which the inhibition in experiment [3] was 61%; in experiment [1] it was 48%; in experiment [4], 74%; in experiment [5], 55%; in experiment [6], 68%; in experiment [7] it was 68%. For the same compound, the figures for the inhibition in experiment [8], in [2] and in experiment [9] were 88%, 64% and 29%, respectively. This compound also had an IC50 in [10] of 396 nM.

For the compound `O=C(O)Cn1ccc(C(=O)c2ccccc2)c1`, the inhibition in [3] stood at 67%; in experiment [1], 28%; in experiment [4] it was 81%; in experiment [5], 51%; in experiment [6], 67%; in [7], 37%. For the same compound, the inhibition in experiment [8] is 78%; in experiment [2], 48%. Also, 1970 nM corresponded to half-maximal inhibition in [10] (IC50).

With `Oc1c(F)cc(-n2cccc2)cc1F`, the inhibition is 13% in experiment [7] and 24% in experiment [8]. In addition, in [10], the IC50 was 23400 nM.
